Reference: ChEMBL document CHEMBL4811275, “Iodinated 1,2-diacylhydrazines, benzohydrazide-hydrazones and their analogues as dual antimicrobial and cytotoxic agents” (Bioorg Med Chem, 2021)
Converted amounts (≈) assume the structure as drawn.

Key:
[1] = system: HepG2; assay: Cytotoxicity against human HepG2 cells assessed as reduction in cell viability incubated for 24 hrs by cell-titer 96 aqueous one solution cell proliferation assay; format: functional, cell-based; conditions: HepG2, 24 h
[2] = system: Staphylococcus aureus; assay: Antibacterial activity against Staphylococcus aureus ATCC 29213 assessed as reduction in bacterial growth incubated for 48 hrs by broth microdilution method; format: functional
Method in brief: (§1)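 Cation-adjusted Mueller-Hinton broth microdilution per EUCAST, modified; compounds from DMSO stocks, final DMSO ≤1% v/v; scale starting from 0.49 µM. Static incubation at 35 ± 2 °C, dark, humidified, read at 24 and 48 h. MIC = lowest concentration with no visible growth by eye; duplicates, parallel readings within one dilution step; growth and medium/DMSO controls included.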

[3] = system: Escherichia coli; assay: Antibacterial activity against Escherichia coli ATCC 25922 assessed as reduction in bacterial growth incubated for 48 hrs by broth microdilution method; format: functional; method in brief: as §1
[4] = system: Trichophyton interdigitale; assay: Antifungal activity against Trichophyton interdigitale ATCC 9533 assessed as reduction in fungal growth incubated for 120 hrs by broth microdilution method; format: functional
Method in brief: (§2)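 Broth microdilution per EUCAST (yeasts and moulds), modified: twofold dilutions from DMSO (final ≤1% v/v) in RPMI-1640 with L-glutamine, 2% glucose, MOPS-buffered pH 7.0; scale from 0.49 µM. Static, dark, humidified, 35 ± 2 °C for 24 and 48 h (Trichophyton interdigitale 72 and 120 h). MIC = complete visible inhibition by eye; duplicates within one dilution step.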

[5] = system: Lichtheimia corymbifera; assay: Antifungal activity against Lichtheimia corymbifera CCM 8077 assessed as reduction in fungal growth incubated for 24 hrs by broth microdilution method; format: functional; method in brief: as §2
[6] = system: HK-2; assay: Cytotoxicity against human HK-2 cells assessed as reduction in cell viability incubated for 24 hrs by cell-titer 96 aqueous one solution cell proliferation assay; format: cell-based; conditions: HK-2, 24 h
[7] = system: Staphylococcus aureus; assay: Antibacterial activity against methicillin-resistant Staphylococcus aureus ATCC 43300 assessed as reduction in bacterial growth incubated for 48 hrs by broth microdilution method; format: functional
Method in brief: (§3)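 EUCAST-based broth microdilution in cation-adjusted Mueller-Hinton broth. DMSO stocks, final DMSO ≤1% v/v, concentration scale starting from 0.49 µM. Static incubation at 35 ± 2 °C, dark and humidified. Run in duplicate, accepted only if parallel MICs differ by at most one dilution step. MIC is the lowest concentration with no visible growth by naked eye.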

[8] = system: Lichtheimia corymbifera; assay: Antifungal activity against Lichtheimia corymbifera CCM 8077 assessed as reduction in fungal growth incubated for 48 hrs by broth microdilution method; format: functional; method in brief: as §2
[9] = system: Staphylococcus epidermidis; assay: Antibacterial activity against Staphylococcus epidermidis ATCC 12228 assessed as reduction in bacterial growth incubated for 48 hrs by broth microdilution method; format: functional; method in brief: as §1
[10] = system: HepG2; assay: Antiproliferative activity against human HepG2 cells assessed as increase in caspase 3/7 level at 1 uM incubated for 24 hrs by Caspase-glo reagent based microplate reader analysis relative to control; format: functional
Method in brief: (§4)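 HepG2 cells seeded at 15 000/well, compounds diluted in complete MEM, 24 h at 37 °C, 5% CO2; untreated vehicle controls. Caspase-Glo 3/7 reagent added, shaken 350 rpm at room temperature 60 min in dark, luminescence read. Expressed as fold of untreated control; triplicate wells, mean ± SD with n = 6.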

[11] = system: Pichia kudriavzevii; assay: Antifungal activity against Candida krusei ATCC 6258 assessed as reduction in fungal growth incubated for 24 hrs by broth microdilution method; format: functional; method in brief: as §2
[12] = system: Trichophyton interdigitale; assay: Antifungal activity against Trichophyton interdigitale ATCC 9533 assessed as reduction in fungal growth incubated for 72 hrs by broth microdilution method; format: functional; method in brief: as §2
[13] = system: Candida parapsilosis; assay: Antifungal activity against Candida parapsilosis ATCC 22019 assessed as reduction in fungal growth incubated for 48 hrs by broth microdilution method; format: functional; conditions: Lodderomyces parapsilosis; method in brief: as §2
[14] = system: Enterococcus faecalis; assay: Antibacterial activity against Enterococcus faecalis ATCC 29212 assessed as reduction in bacterial growth incubated for 48 hrs by broth microdilution method; format: functional; method in brief: as §1
[15] = system: Staphylococcus aureus; assay: Antibacterial activity against methicillin-resistant Staphylococcus aureus ATCC 43300 assessed as reduction in bacterial growth incubated for 24 hrs by broth microdilution method; format: functional; method in brief: as §3
[16] = system: Staphylococcus epidermidis; assay: Antibacterial activity against Staphylococcus epidermidis ATCC 12228 assessed as reduction in bacterial growth incubated for 24 hrs by broth microdilution method; format: functional; method in brief: as §1
[17] = system: Candida albicans; assay: Antifungal activity against Candida albicans ATCC 24443 assessed as reduction in fungal growth incubated for 24 hrs by broth microdilution method; format: functional; method in brief: as §2
[18] = system: Pichia kudriavzevii; assay: Antifungal activity against Candida krusei ATCC 6258 assessed as reduction in fungal growth incubated for 48 hrs by broth microdilution method; format: functional; method in brief: as §2
[19] = system: Enterococcus faecalis; assay: Antibacterial activity against Enterococcus faecalis ATCC 29212 assessed as reduction in bacterial growth incubated for 24 hrs by broth microdilution method; format: functional; method in brief: as §1
[20] = system: HepG2; assay: Antiproliferative activity against human HepG2 cells assessed as increase in caspase 3/7 level at 100 uM incubated for 24 hrs by Caspase-glo reagent based microplate reader analysis relative to control; format: functional; method in brief: as §4
[21] = system: Candida parapsilosis; assay: Antifungal activity against Candida parapsilosis ATCC 22019 assessed as reduction in fungal growth incubated for 24 hrs by broth microdilution method; format: functional; conditions: Lodderomyces parapsilosis; method in brief: as §2
[22] = system: Escherichia coli; assay: Antibacterial activity against Escherichia coli ATCC 25922 assessed as reduction in bacterial growth incubated for 24 hrs by broth microdilution method; format: functional; method in brief: as §1
[23] = system: Candida albicans; assay: Antifungal activity against Candida albicans ATCC 24443 assessed as reduction in fungal growth incubated for 48 hrs by broth microdilution method; format: functional; method in brief: as §2
[24] = system: Staphylococcus aureus; assay: Antibacterial activity against Staphylococcus aureus ATCC 29213 assessed as reduction in bacterial growth incubated for 24 hrs by broth microdilution method; format: functional; method in brief: as §1
[25] = system: Candida parapsilosis; assay: Antifungal activity against Candida parapsilosis ATCC 22019 assessed as reduction in fungal growth incubated for 24 hrs by broth microdilution method based spectrophotometric analysis; format: functional; conditions: Lodderomyces parapsilosis
[26] = system: Pichia kudriavzevii; assay: Antifungal activity against Candida krusei ATCC 6258 assessed as reduction in fungal growth incubated for 48 hrs by broth microdilution method based spectrophotometric analysis; format: functional
[27] = system: Lichtheimia corymbifera; assay: Antifungal activity against Lichtheimia corymbifera CCM 8077 assessed as reduction in fungal growth incubated for 24 hrs by broth microdilution method based spectrophotometric analysis; format: functional
[28] = system: Candida parapsilosis; assay: Antifungal activity against Candida parapsilosis ATCC 22019 assessed as reduction in fungal growth incubated for 48 hrs by broth microdilution method based spectrophotometric analysis; format: functional; conditions: Lodderomyces parapsilosis
[29] = system: Candida albicans; assay: Antifungal activity against Candida albicans ATCC 24443 assessed as reduction in fungal growth incubated for 24 hrs by broth microdilution method based spectrophotometric analysis; format: functional
[30] = system: Trichophyton interdigitale; assay: Antifungal activity against Trichophyton interdigitale ATCC 9533 assessed as reduction in fungal growth incubated for 120 hrs by broth microdilution method based spectrophotometric analysis; format: functional
[31] = system: Lichtheimia corymbifera; assay: Antifungal activity against Lichtheimia corymbifera CCM 8077 assessed as reduction in fungal growth incubated for 48 hrs by broth microdilution method based spectrophotometric analysis; format: functional
[32] = system: Candida albicans; assay: Antifungal activity against Candida albicans ATCC 24443 assessed as reduction in fungal growth incubated for 48 hrs by broth microdilution method based spectrophotometric analysis; format: functional
[33] = system: Pichia kudriavzevii; assay: Antifungal activity against Candida krusei ATCC 6258 assessed as reduction in fungal growth incubated for 24 hrs by broth microdilution method based spectrophotometric analysis; format: functional
[34] = system: Trichophyton interdigitale; assay: Antifungal activity against Trichophyton interdigitale ATCC 9533 assessed as reduction in fungal growth incubated for 72 hrs by broth microdilution method based spectrophotometric analysis; format: functional

| Compound | IC50 [1] [µM] | MIC [2] [µM] | MIC [3] [µM] | MIC [4] [µM] | MIC [5] [µM] | MIC [7] [µM] | MIC [8] [µM] | MIC [9] [µM] | MIC [11] [µM] | MIC [12] [µM] | MIC [13] [µM] | MIC [14] [µM] | MIC [15] [µM] | MIC [16] [µM] | MIC [17] [µM] | MIC [18] [µM] | MIC [19] [µM] | MIC [21] [µM] | MIC [22] [µM] | MIC [23] [µM] | also measured |
| --- | --- | --- | --- | --- | --- | --- | --- | --- | --- | --- | --- | --- | --- | --- | --- | --- | --- | --- | --- | --- | --- |
| O=C(N/N=C/c1cc(I)cc(I)c1O)c1ccc(F)cc1 | 12.1 | 31.2 (≈ 15.9 µg/mL) | > 500 | 62.5 (≈ 31.9 µg/mL) | 125 (≈ 63.8 µg/mL) | 31.2 (≈ 15.9 µg/mL) | 125 (≈ 63.8 µg/mL) | 31.2 (≈ 15.9 µg/mL) | 125 (≈ 63.8 µg/mL) | 15.6 (≈ 7.97 µg/mL) | 125 (≈ 63.8 µg/mL) | 62.5 (≈ 31.9 µg/mL) | 15.6 (≈ 7.97 µg/mL) | 31.2 (≈ 15.9 µg/mL) | 62.5 (≈ 31.9 µg/mL) | 125 (≈ 63.8 µg/mL) | 31.2 (≈ 15.9 µg/mL) | 62.5 (≈ 31.9 µg/mL) | > 500 | 125 (≈ 63.8 µg/mL) | IC50 [6]: 55.6 µM; fold change (FC) [10]: 1.36; fold change (FC) [20]: 1.33; MIC [24]: 15.6 µM (≈ 7.97 µg/mL) |
| Oc1c(I)cc(I)cc1CNNC(O)c1ccc(F)cc1 (stereo unspecified) | 41.9 | 15.6 (≈ 8.03 µg/mL) | > 500 | 62.5 (≈ 32.1 µg/mL) | > 500 | 62.5 (≈ 32.1 µg/mL) | > 500 | 7.81 (≈ 4.01 µg/mL) | > 500 | 62.5 (≈ 32.1 µg/mL) | > 500 | 15.6 (≈ 8.03 µg/mL) | 31.2 (≈ 16.1 µg/mL) | 7.81 (≈ 4.01 µg/mL) | > 500 | > 500 | 15.6 (≈ 8.03 µg/mL) | > 500 | > 500 | > 500 | MIC [24]: 15.6 µM (≈ 8.03 µg/mL) |
| OC(Cn1cncn1)(Cn1cncn1)c1ccc(F)cc1F [FLUCONAZOLE] |  |  |  |  |  |  |  |  |  |  |  |  |  |  |  |  |  |  |  |  | MIC [25]: 3.3 µM (≈ 1.01 µg/mL); MIC [26]: > 104 µM; MIC [27]: > 104 µM; MIC [28]: 3.3 µM (≈ 1.01 µg/mL); MIC [29]: 6.5 µM (≈ 1.99 µg/mL); MIC [30]: 52.2 µM (≈ 16 µg/mL); MIC [31]: > 104 µM; MIC [32]: 6.5 µM (≈ 1.99 µg/mL); MIC [33]: > 104 µM; MIC [34]: 52.2 µM (≈ 16 µg/mL) |
| O=C(NNCc1cc(I)cc(I)c1O)c1ccc(F)cc1 | 52.2 | 125 (≈ 64 µg/mL) | > 500 | 31.2 (≈ 16 µg/mL) | 15.6 (≈ 8 µg/mL) | 125 (≈ 64 µg/mL) | 31.2 (≈ 16 µg/mL) | 62.5 (≈ 32 µg/mL) | > 125 | 15.6 (≈ 8 µg/mL) | > 125 | 62.5 (≈ 32 µg/mL) | 62.5 (≈ 32 µg/mL) | 62.5 (≈ 32 µg/mL) | 125 (≈ 64 µg/mL) | > 125 | 31.2 (≈ 16 µg/mL) | > 125 | > 500 | > 125 | MIC [24]: 62.5 µM (≈ 32 µg/mL) |
